Bioassay records: PubChem, The Scripps Research Institute Molecular Screening Center
OX1R antag-1: antagonists of human orexin 1 receptor (OX1R) | O43613 | OX1R-expressing cells, FRET antagonist read-out | inhibition, % at 6.6 µM | hit rate 1.8% among 330,000 | AID 485270; in the data active = inhibition mostly above about 38%, no sharp cut-off; inactive = mostly below about 40%
CHO parental Ca: signal in parental CHO cells, OX1R antagonist counter-screen | parental CHO-K1, ATP-induced calcium, Fluo-8 fluorescence | inhibition, % at 5.6 µM | hit rate 0.63% among 330,000;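 active = inhibition above that plate's mean sample inhibition plus 3 SD, cut at about 26% in these data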
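material = parental CHO cells | also added = ATP as calcium-mobilizing challenge | dosing = single point at 5.6 µM | detection = intracellular calcium via Fluo-8 no-wash fluorescent dye | read-out = % inhibition | benchmarks = low control ATP plus DMSO, high control DMSO only | repeats = one well per compound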
TAAR1 ag: agonists of human TAAR1; Q96RJ0; CHO RD-HGA16 TAAR1, Fluo-8 calcium fluorescence; vehicle wells 0%, saturating PEA agonist 100%; activation, % at 3 µM; hit rate 0.99% among 360,000;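 active = activation above the mean activation of all test compounds in the run plus 3 SD, cut at about 38% in these data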
Target sequence (Q96RJ0 whole entry, looked up): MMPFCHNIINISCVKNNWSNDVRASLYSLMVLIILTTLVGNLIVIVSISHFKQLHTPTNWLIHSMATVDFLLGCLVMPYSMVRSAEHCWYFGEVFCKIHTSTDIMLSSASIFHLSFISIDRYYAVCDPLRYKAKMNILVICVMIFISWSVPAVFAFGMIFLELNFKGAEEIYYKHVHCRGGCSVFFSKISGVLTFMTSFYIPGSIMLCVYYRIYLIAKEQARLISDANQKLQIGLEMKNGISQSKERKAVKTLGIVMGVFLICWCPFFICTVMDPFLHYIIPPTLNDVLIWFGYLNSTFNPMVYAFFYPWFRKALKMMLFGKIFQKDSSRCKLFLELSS
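Test system: RD-HGA16 (CHO) cells co-expressing Gα16 and hTAAR1; dosing: one-point dosing at 3 µM (nominal); timing: 17-24 h seeding, 75 min 37 °C dye, 30 min RT; signal: kinetic Fluo-8 calcium fluorescence; read-out basis: % activation relative to PEA EC100 response; controls: DMSO and PEA EC100; replicates: n 1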
GPR7 antagonist: blocks human GPR7 receptor signaling. hit rate 1.1% among 290,000. inhibition, % at 4.4 µM. GPR7-expressing cells, fluorescence antagonist assay. AID 1861. P48145; in the data active = inhibition above about 16%, passing the limit was not always enough;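 note: cells stimulated with the agonist NPW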
Target sequence (P48145 whole entry, looked up): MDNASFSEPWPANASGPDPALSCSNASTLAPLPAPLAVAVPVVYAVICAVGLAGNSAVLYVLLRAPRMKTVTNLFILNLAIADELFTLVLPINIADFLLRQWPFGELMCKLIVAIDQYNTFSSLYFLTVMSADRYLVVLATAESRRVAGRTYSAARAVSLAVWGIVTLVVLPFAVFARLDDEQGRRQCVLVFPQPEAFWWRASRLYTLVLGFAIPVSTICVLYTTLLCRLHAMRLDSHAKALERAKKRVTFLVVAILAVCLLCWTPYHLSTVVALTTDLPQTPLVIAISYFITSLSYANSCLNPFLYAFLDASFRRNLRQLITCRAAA
OX1R antag-2: blocks the human orexin 1 receptor. CHO/OX1R cells, Fluo-8 calcium fluorescence, orexin A. inhibition, % at 5 µM. hit rate 0.43% among 330,000. AID 434989;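 active = inhibition above its plate's threshold, mean inhibition of all tested compounds on the plate plus 3 SD, cut at about 37% in these data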
TAAR1 antag: antagonists of human TAAR1. AID 624466. Q96RJ0. hit rate 1.5% among 360,000. CHO RD-HGA16 TAAR1, Fluo-8 calcium fluorescence, antagonist. inhibition, % at 3 µM;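 active = inhibition above a per-plate cutoff, the mean inhibition of test compounds on that plate plus 3 SD, cut at about 49% in these data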
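Test system – hTAAR1-expressing CHO RD-HGA16 cells, Gα16-coupled · Reagent – β-PEA at EC80 concentration, post-compound challenge · Compound dosing – 3 µM, single point · Timing – 140 s kinetic read after compound, 140 s after agonist · Detection – Fluo-8 intracellular calcium dye fluorescence, real-time kinetic reads · Control set – DMSO and EC80 PEA controls · Repeats – n of 1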
Each line names hits and unclear results; the compound was inactive in the other large screens. Only some compounds are listed: those with a hit (about 4.6% of all), similar ones and a draw of the others.

Cc1[nH]c(=O)[nH]c(=O)c1S(=O)(=O)N1CCCC(C(=O)NCc2ccco2)C1 (stereo unspecified)	none
Cc1cccnc1NC(=O)CSc1ncnc2sc(C)c(C)c12	none (no result: GPR7 antagonist)
Cc1ccc(C)c(S(=O)(=O)NNC(=O)c2sc(NS(=O)(=O)c3ccccc3)nc2C)c1	none
O=C(N/N=C/c1ccncc1)c1cccc([N+](=O)[O-])c1	OX1R antag-1 56.9
CC(=O)c1ccc(OCCCC(=O)N2CCN(S(=O)(=O)c3cccs3)CC2)cc1	none
CCc1ccccc1NC(=O)CSc1nc2n[nH]c(C)c2c(=N)n1-c1cccc(OC)c1	OX1R antag-1 46
O=C(CNC(=O)c1ccccc1)N/N=C/C=C/c1ccccc1	TAAR1 ag 42.0
CCOc1[nH]n(-c2ccc(Cl)cc2)c(=O)c1C=Nc1ccc(C)cc1	none (no result: OX1R antag-1, CHO parental Ca, TAAR1 ag, OX1R antag-2, TAAR1 antag)
COc1ccc(NC(=O)N2CCN(c3ccc([N+](=O)[O-])cc3)CC2)cc1	none
COc1ccc(-c2nnc3ccc(SCC(=O)N4CCCC4)nn23)cc1	none
O=c1[nH]c(Sc2ccc([N+](=O)[O-])cc2[N+](=O)[O-])nc2ccccc12	none (no result: GPR7 antagonist)
COc1cccc(OC)c1C(=O)Nc1ccc2c3c(cccc13)CC2	none
COc1cc(/C=C2/SC(=S)N(CC3CCCO3)C2=O)ccc1O (stereo unspecified)	TAAR1 ag 41.7
Cc1c(NC(=O)c2ccc3c(c2)OCO3)cccc1-c1nc2ccccc2o1	OX1R antag-1 51.9
Oc1ccccc1CNc1ccc(Br)cn1	GPR7 antagonist 69, TAAR1 antag 71
CCOc1ccc(NC(=O)CCC(=O)NNC(=O)Nc2cccc(Cl)c2)cc1	TAAR1 ag 42.6
O=C(CN1C(=O)c2cccc3cccc(c23)C1=O)NCCCO	OX1R antag-1 56.9
COc1ccc(CNCC(O)COc2ccc(C(C)(C)c3ccccc3)cc2)cc1 (stereo unspecified)	CHO parental Ca 36, TAAR1 ag 41
O=C(CN(c1ccccc1)S(=O)(=O)c1ccccc1)NCCSCc1ccco1	OX1R antag-1 56.6
O=C(O)c1ccc(NC(=O)c2cn(-c3ccccc3)nc2-c2ccc(F)cc2)cc1	TAAR1 antag 59
CCCCCCC(=O)N/N=C/c1ccc(Br)cc1	none
Cc1ccnc(NC(=O)c2cccc(NC(=O)c3ccc(Cl)cc3)c2)c1	none (no result: OX1R antag-1, CHO parental Ca, GPR7 antagonist, OX1R antag-2)
Cc1ccc(N(CC(=O)NCc2ccc3c(c2)OCO3)S(=O)(=O)c2c(C)noc2C)cc1	OX1R antag-1 60.2
CC(NS(=O)(=O)OCC(Cl)(Cl)Cl)c1ccc(C(C)(C)C)cc1 (stereo unspecified)	CHO parental Ca 64, TAAR1 antag 52
COc1ccc(NC(=O)c2ccccc2F)cc1Cl	none
c1ccc(-c2nc3nc4ccccc4nc3n2CC2CCCO2)cc1 (stereo unspecified)	TAAR1 antag 50.9
COC(=O)[C@@H]1CC[C@H](C)[C@@H](c2ccc(C)cc2)N1C(=O)c1ccc(/C=N/O[C@@H](C)c2cn([C@H](CO)Cc3ccccc3)nn2)cc1	none (no result: TAAR1 ag, TAAR1 antag)
CC(C)=CCC/C(C)=C/CCC(C)NCCN1CCNCC1 (stereo unspecified)	GPR7 antagonist 24 (no result: TAAR1 ag, TAAR1 antag)
CCN(CC(=O)NC(C)(C)C)Cc1cc(=O)n2c(-c3ccccc3)csc2n1	none
Cc1cc(C(=O)N/N=C/c2ccc([N+](=O)[O-])o2)c(C)o1	none
O=C1c2cc(CO)cc(O)c2C(=O)c2c(O[C@@H]3OC(CO)[C@@H](O)[C@@H](O)[C@@H]3O)cccc21 (stereo partly specified)	OX1R antag-1 73 (no result: GPR7 antagonist)
COCCNC(=O)C1CCC(CNS(=O)(=O)c2cccc3nsnc23)CC1 (stereo unspecified)	none
Cc1cc(Br)ccc1N=C1C(=O)Nc2ccccc21	none
O=c1oc(C2(O)CCCCC2)cc2ccc(Br)cc12	none (no result: GPR7 antagonist)
O=C(O)c1ccc(COc2ccc3ccccc3c2/C=C2/NC(=O)N(Cc3ccc(F)cc3)C2=O)cc1	TAAR1 antag 56 (no result: OX1R antag-1, CHO parental Ca, OX1R antag-2)
O=c1oc2c3c4c(cc2c(C(F)(F)F)c1CCN1CCOCC1)CCCN4CCC3	TAAR1 ag 41.0
O=C(O)C(Cc1c[nH]c2ccccc12)NS(=O)(=O)c1cccc2nsnc12 (stereo unspecified)	OX1R antag-1 61.0
N#Cc1cc(NC2CCCC2)c([N+](=O)[O-])cc1C#N	none
Cc1ccccc1OCC(O)Cn1c(=N)n(Cc2ccccc2)c2ccccc21 (stereo unspecified)	CHO parental Ca 39, GPR7 antagonist 35
C=CCN(c1ccccc1)S(=O)(=O)c1cc(C(=O)NC2=NCCS2)ccc1Cl	none
COCCNC(=O)C(c1ccc(F)cc1)N(Cc1ccco1)C(=O)CCC(=O)Nc1nccs1 (stereo unspecified)	OX1R antag-1 60.4
Cc1ccc(OCc2nnc(SCc3nc4ccccc4[nH]3)n2Cc2ccco2)cc1	CHO parental Ca 32
COc1ccc(C(=O)N2CCCC(Nc3ccc(C(C)C)cc3)C2)c(OC)n1 (stereo unspecified)	none
COC(=O)Cn1c(O)c(N=NC(=O)CNC(=O)c2ccncc2)c2ccccc21	OX1R antag-1 70
CC(C)(O)C#Cc1ccc(CN2CCN(C3CCCCC3)C(CCO)C2)s1 (stereo unspecified)	none
CC(=O)n1cc([C@H]2C=C(C(=O)Nc3ccccc3)O[C@@H](OCc3ccc(CO)cc3)C2)c2ccccc21	none (no result: TAAR1 ag, TAAR1 antag)
O=C(Nc1ccc(Cl)cc1)C1CCCCN1S(=O)(=O)c1ccccc1 (stereo unspecified)	OX1R antag-1 28 (no result: GPR7 antagonist)
COCCCn1c(SCC(=O)Nc2oc(C)c3c(C)n[nH]c(=O)c23)nc2ccccc2c1=O	none (no result: GPR7 antagonist)
O=C1c2cccc3cccc(c23)C(=O)N1CCCn1ccnc1	OX1R antag-1 54.6 (no result: GPR7 antagonist)
CCn1nc(CC(C)C)cc1C(=O)N1CCCC(Nc2ccc(OC)cc2)C1 (stereo unspecified)	none
COc1ccc(C(CNC(=O)c2ccc(-c3ccccc3Cl)o2)N2CCCC2)cc1 (stereo unspecified)	TAAR1 ag 41.8 (no result: OX1R antag-1, CHO parental Ca, GPR7 antagonist, OX1R antag-2)
COc1cc(C(=O)N/N=C/c2ccc(OC(=O)c3ccccc3Cl)c(OC)c2)ccc1O	none (no result: OX1R antag-1, CHO parental Ca, TAAR1 ag, OX1R antag-2, TAAR1 antag)
O=C(Cn1cnc2ccccc21)N/N=C/c1cccnc1	none
OCC1OC(n2ccc3c(SCc4ccccc4)ncnc32)C(O)C1O (stereo unspecified)	none (no result: OX1R antag-1, CHO parental Ca, GPR7 antagonist, OX1R antag-2)
CCCC1=NN(C(=O)C(=O)Nc2ccc(Br)cc2)C(O)(C(F)(F)F)C1 (stereo unspecified)	OX1R antag-1 50
O=C(NCc1cccnc1)c1ccc(S(=O)(=O)N2CCOCC2)cc1	none
CCOC(=O)c1nnn(-c2nonc2N)c1-c1ccccc1Cl	none
COc1cccc(C(O)c2nc(-c3ccc(F)cc3OC)cs2)c1 (stereo unspecified)	none (no result: OX1R antag-1, CHO parental Ca, GPR7 antagonist, OX1R antag-2)
O=[N+]([O-])c1cc(S(=O)(=O)N2CCCCCC2)ccc1F	none
Cc1cccc(N=Nc2ccc(O)c3ncccc23)c1	CHO parental Ca 68, OX1R antag-2 48, TAAR1 antag 76
